According to PMC2748767 (Journal of medicinal chemistry, 2009):

How the values were obtained:
HIV-1 X4LAI.04 = assay: Anti-HIV-1 assay in MT-4 cell cultures; assay type: cell-based; conditions: HIV-1 X4LAI.04 in MT-4 cells, 3 days, 50% suppression of p24 production
[1] = system: thymidine kinase-deficient (TK-) HSV-1 KOS strain resistant to ACV (ACVr); assay: Anti-TK-deficient HSV-1; assay type: cell-based; conditions: versus HSV-1 and HSV-2
CEM cells = assay: Cytostatic activity in CEM cells; assay type: cell-based; conditions: Homo sapiens, CCRF-CEM, read-out: Cytostatic activity IC50 CEM
[2] = Hydrolysis of ProTides in crude CEM cell extracts; assay type: in vitro ADME, human; conditions: 10 μM, 37 °C; for conversion in CEM cell extracts: within one hour of incubation
How it was run: (§1)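 Exponentially growing CEM cells were washed twice in PBS, resuspended in PBS and sonicated. The extract was cleared by centrifugation (10 min, 15,000 rpm) and frozen at -20 °C. Test compound (10 μM) was incubated in crude extract at 37 °C for 30, 60 and 120 min. Aliquots were quenched in cold methanol and centrifuged, and supernatants went to reverse-phase C18 HPLC. Results are given as percent disappearance of intact parent.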

[3] = Hydrolysis of ProTides in tonsil extracts; assay type: in vitro ADME, human; conditions: data not shown
How it was run: as §1, with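 “Tonsil tissues” for “Exponentially growing CEM cells”, “homogenised mechanically.” for “sonicated.”, “HPLC to separate parent from hydrolysis products.” for “HPLC. Results are given as percent disappearance of intact parent.”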

carboxypeptidase Y = carboxypeptidase Y (Saccharomyces cerevisiae, UniProt P00729); assay: Carboxypeptidase Y-mediated cleavage monitored by 31P-NMR; assay type: in vitro ADME; conditions: for conversion by carboxypeptidase Y (in words): d6-acetone and trizma buffer pH 7.6, 31P-NMR; for half-life: yeast, carboxypeptidase Y (isolated enzyme), pH 7.6
Sequence of carboxypeptidase Y (P00729 112-532): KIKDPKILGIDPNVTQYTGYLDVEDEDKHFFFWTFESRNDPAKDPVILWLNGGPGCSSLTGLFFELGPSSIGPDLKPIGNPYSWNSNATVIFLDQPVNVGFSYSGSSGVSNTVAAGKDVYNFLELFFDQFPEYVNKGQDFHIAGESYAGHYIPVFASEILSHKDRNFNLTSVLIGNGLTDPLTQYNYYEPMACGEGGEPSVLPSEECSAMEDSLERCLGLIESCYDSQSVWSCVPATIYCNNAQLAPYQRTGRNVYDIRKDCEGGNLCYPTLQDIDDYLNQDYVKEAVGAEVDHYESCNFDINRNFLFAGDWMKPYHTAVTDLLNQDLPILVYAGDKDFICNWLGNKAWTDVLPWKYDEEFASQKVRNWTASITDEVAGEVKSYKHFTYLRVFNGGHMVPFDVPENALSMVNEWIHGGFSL
How it was run: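 Test compound was dissolved in d6-acetone plus trizma buffer (pH 7.6). A 31P-NMR blank spectrum was recorded for each sample before carboxypeptidase Y was added, and conversion was then followed by 31P-NMR.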

[4] = Stability in pH 1.0 buffer monitored by 31P-NMR; assay type: physicochemical
[5] = Stability in human serum monitored by 31P-NMR; assay type: in vitro ADME; conditions: after 12 h, 37 °C, DMSO/D2O

With `Nc1nc2c(ncn2COCCO)c(=O)[nH]1` [ACV (1), acyclovir] the “Antiviral Activity EC50 HIV-1 MT4” value (HIV-1 X4LAI.04) was “inactive” and the “loss of activity against thymidine kinase-deficient HSV-1” value [1] was > 100 fold.

For `C[C@H](NP(=O)(OCCOCn1cnc2c(=O)[nH]c(N)nc21)Oc1cccc2ccccc12)C(=O)OCc1ccccc1` (stereo partly drawn) [Compound 2, acyclovir-[1-naphthyl(benzoxy-L-alaninyl)] phosphate], the IC50 (CEM cells) was 17 µM.

`CCCOC(=O)[C@H](C)NP(=O)(OCCOCn1cnc2c(=O)[nH]c(N)nc21)Oc1cccc2ccccc12` (some centres unmarked) [Compound 3] showed an IC50 (CEM cells) of 22 µM.

With `COC(=O)[C@H](C)NP(=O)(OCCOCn1cnc2c(=O)[nH]c(N)nc21)Oc1cccc2ccccc12` (some centres unmarked) [Compound 4] the IC50 (CEM cells) was 57 µM, the “conversion in CEM cell extracts” value [2] was 65% and the “hydrolysis in tonsil extracts (in words)” value [3] was “efficiently hydrolyse”.

For `C[C@H](NP(=O)(OCCOCn1cnc2c(=O)[nH]c(N)nc21)Oc1cccc2ccccc12)C(=O)OC(C)(C)C` (some centres unmarked) [Compound 6], the “conversion by carboxypeptidase Y (in words)” value (carboxypeptidase Y) was “no conversion at all” and the “stability in CEM cell extracts (in words)” value ([2]; after a 120 min-incubation period) was “entirely stable”.

Work on `COC(=O)[C@H](C)NP(=O)(OCCOCn1cnc2c(=O)[nH]c(N)nc21)Oc1ccccc1` (some centres unmarked) [Compound 8] yielded an IC50 (CEM cells) of 67 ± 7.8 µM.

In the case of `C[C@H](NP(=O)(OCCOCn1cnc2c(=O)[nH]c(N)nc21)Oc1ccccc1)C(=O)OCc1ccccc1` (some centres unmarked) [Compound 9], the half-life (carboxypeptidase Y) is reported as 17 min, the half-life [4] is reported as 660 min and the “conversion in CEM cell extracts” value [2] is reported as > 95%. For the same molecule, the “compound still present in human serum” value [5] was 56% and the “hydrolysis in tonsil extracts (in words)” value [3] was “efficiently hydrolyse”.

For `CC(C)OC(=O)[C@H](C)NP(=O)(OCCOCn1cnc2c(=O)[nH]c(N)nc21)Oc1ccccc1` (some centres unmarked) [Compound 10], the “times slower conversion by carboxypeptidase Y than 9” value (carboxypeptidase Y; ratio of half-lives versus compound 9) was “ca. 150 times” and the half-life (carboxypeptidase Y) was 2760 min.

`Nc1nc2c(ncn2COCCOP(=O)(NC(Cc2ccccc2)C(=O)OCc2ccccc2)Oc2ccccc2)c(=O)[nH]1` (centres unmarked) [Compound 15] showed an IC50 (CEM cells) of 42 µM.

With `COC(=O)[C@@H](NP(=O)(OCCOCn1cnc2c(=O)[nH]c(N)nc21)Oc1cccc2ccccc12)C(C)C` (some centres unmarked) [Compound 17] the half-life (carboxypeptidase Y) was 4320 min.

For `COC(=O)[C@H](NP(=O)(OCCOCn1cnc2c(=O)[nH]c(N)nc21)Oc1cccc2ccccc12)C(C)C` (some centres unmarked) [Compound 19], the “conversion by carboxypeptidase Y (in words)” value (carboxypeptidase Y) was “not processed”.
